Test results as given in ChEMBL document CHEMBL1143802, “Synthesis and biological evaluation of some 6-substituted purines” (Eur J Med Chem, 2007).

Key:
Leishmania chagasi = assay: Antileishmanial activity against Leishmania chagasi MHOM/Br/74/PP75 promastigotes by MTT colorimetric method; type: functional, organism-based
Procedure, shortened: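 Log-phase promastigotes kept at 24 °C in Medium 199 plus 10% fetal bovine serum. Seeded at 3 million cells/mL and held 1 h at 24 °C before compound addition in water or DMSO (up to 1% v/v). Each concentration run in triplicate over a three-day incubation. Viability measured by MTT; IC50 is the concentration giving 50% growth inhibition.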

Leishmania amazonensis = assay: Antileishmanial activity against Leishmania amazonensis MHOM/Br/75/Josefa promastigotes by MTT colorimetric method; type: functional, organism-based
Procedure, shortened: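 Log-phase promastigotes grown at 24 °C in Warren's medium (brain heart infusion with hemin and folic acid) plus 10% fetal bovine serum. Seeded at 2 million cells/mL and preincubated 1 h at 24 °C. Compounds added in water or DMSO (up to 1% v/v), each concentration in triplicate. Incubated three days, viability read by MTT, and IC50 taken as 50% growth inhibition.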

Row | Compound | IC50 (Leishmania chagasi) | IC50 (Leishmania amazonensis)
1 | CO[C@@H]1O[C@H](CSc2ncnc3[nH]cnc23)[C@@H](O)[C@H]1O | > 227 µM | 29 µM
2 | NCCSCCCSc1ncnc2[nH]cnc12 | > 227 µM | 50 µM
3 | CC1(C)O[C@H]2[C@@H](O1)[C@@H](CSc1ncnc3[nH]cnc13)O[C@@H]1OC(C)(C)O[C@@H]12 | > 227 µM | > 227 µM
4 | C[C@@H]1[C@H](O)[C@@H](C)/C=C/C=C/C=C/C=C/C=C/C=C/C=C/[C@H](O[C@@H]2O[C@H](C)[C@@H](O)[C@H](N)[C@@H]2O)C[C@@H]2O[C@](O)(C[C@@H](O)C[C@@H](O)[C@H](O)CC[C@@H](O)C[C@@H](O)CC(=O)O[C@H]1C)C[C@H](O)[C@H]2C(=O)O [AMPHOTERICIN B] | 1.9 µM | 0.9 µM
5 | CCOC(=O)CSc1ncnc2[nH]cnc12 | > 227 µM | > 227 µM
6 | CO[C@@H]1O[C@H](CSc2ncnc3[nH]cnc23)[C@H]2OC(C)(C)O[C@@H]12 | > 227 µM | > 227 µM
7 | O=C1c2ccccc2C(=O)N1CCCCSc1ncnc2[nH]cnc12 | > 227 µM | > 227 µM
8 | O=C(O)CSc1ncnc2[nH]cnc12 | > 227 µM | 39 µM
9 | ClCCCSc1ncnc2[nH]cnc12 | > 227 µM | 50 µM
10 | Sc1ncnc2nc[nH]c12 [MERCAPTOPURINE ANHYDROUS] | > 227 µM | > 227 µM
11 | CC1(C)O[C@H]2[C@H]3OC(C)(C)O[C@]3(CSc3ncnc4[nH]cnc34)OC[C@H]2O1 | > 227 µM | > 227 µM
12 | NCCNCCCSc1ncnc2[nH]cnc12 | > 227 µM | > 227 µM
13 | c1nc(SCCCNC2CCCCC2)c2nc[nH]c2n1 | > 227 µM | > 227 µM
